Reference: ChEMBL document CHEMBL1806419, “18β-Glycyrrhetinic acid derivatives induced mitochondrial-mediated apoptosis through reactive oxygen species-mediated p53 activation in NTUB1 cells” (Bioorg Med Chem, 2011)
Activity calls are given as the source filed them. The calls are words filed in the database; no cut-off is given here.

What was measured:
[1] = Cell cycle arrest in human NTUB1 cells assessed as accumulation at subG1 phase at 75 uM after 24 hrs by propidium iodide staining based flow cytometric analysis (reference value: 6.68%); format: functional
How it was run: (§1)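 8×10^5 NTUB1 cells plated, treated 24 h (alongside 10 µM cisplatin, 1 mM NAC, 50 µM H2O2 controls); harvested by trypsinization, fixed overnight in ice-cold MeOH at −20 °C, stained with 50 µg/mL propidium iodide plus 50 µg/mL RNase A in PBS 30 min at room temperature; cell-cycle phase fractions and sub-G1 (apoptotic) DNA content by FACScan flow cytometry; three independent experiments.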

[2] = Cytotoxicity against human NTUB1 cells after 72 hrs by MTT assay; format: functional, cell-based; settings: NTUB1, 72 h
How it was run: (§2)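 Cells seeded 1800/well in 96-well plates, preincubated overnight at 37 °C, then exposed to graded concentrations for 72 h at 37 °C (NTUB1, PC3 in RPMI 1640; SV-HUC1 in F12; 10% FBS, 5% CO2). MTT (2 mg/mL) added 3 h, formazan dissolved in DMSO, absorbance 540 nm; viability as percent of control; IC50 by median-effect analysis, mean ± SD.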

[3] = target: Cellular tumor antigen p53 (Homo sapiens) (UniProt P04637); assay: Increase in p53 phosphorylation in human NTUB1 cells after 24 hrs by Western blot analysis; format: cell-based
Cellular tumor antigen p53 (Homo sapiens), sequence (P04637 whole entry, looked up): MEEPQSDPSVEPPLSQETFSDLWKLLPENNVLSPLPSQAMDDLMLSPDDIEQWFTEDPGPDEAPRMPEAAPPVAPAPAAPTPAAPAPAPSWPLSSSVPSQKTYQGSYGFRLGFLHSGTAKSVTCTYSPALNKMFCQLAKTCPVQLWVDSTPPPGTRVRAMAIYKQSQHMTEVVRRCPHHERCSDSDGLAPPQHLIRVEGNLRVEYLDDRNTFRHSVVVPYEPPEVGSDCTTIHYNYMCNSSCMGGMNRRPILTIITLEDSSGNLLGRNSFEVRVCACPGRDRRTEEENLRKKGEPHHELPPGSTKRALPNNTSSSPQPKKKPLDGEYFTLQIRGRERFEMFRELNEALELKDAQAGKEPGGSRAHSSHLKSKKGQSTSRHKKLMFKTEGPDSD
How it was run: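 NTUB1 cells exposed 24 h to 0–50 µM (10 µM cisplatin comparator), or to 50 µM with or without 1 mM NAC; lysed in boiled sample buffer, SDS–PAGE, nitrocellulose semi-dry transfer, milk-blocked in TBST, primary antibodies (p-p53 Ser15, p53 DO1, β-actin) overnight at 4 °C, secondary 1 h, ECL detection; triplicate experiments.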

[4] = Cell cycle arrest in human NTUB1 cells assessed as accumulation at S phase at 75 uM after 24 hrs by propidium iodide staining based flow cytometric analysis (reference value: 20.37%); format: functional; how it was run: as §1
[5] = Induction of apoptosis in human NTUB1 cells assessed as decrease in JC-1 aggregation at 10 uM after 24 hrs by flow cytometric analysis; format: functional; design: scale not given: the % may be the effect or the level left
How it was run: (§3)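 NTUB1 bladder carcinoma cells (3 × 10^5) in RPMI 1640 with 10% FBS at 37 °C, 5% CO2, exposed to test agent (10, 25 or 50 µM) with 10 µM CCCP as positive control. Stained 30 min with 1 µM JC-1 in medium, washed, trypsinised, resuspended in PBS/2% BSA. Flow cytometry read green monomer and red aggregate fluorescence; the aggregate/monomer ratio represents membrane potential.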

[6] = Cell cycle arrest in human NTUB1 cells assessed as accumulation at G2/M phase at 25 uM after 24 hrs by propidium iodide staining based flow cytometric analysis (reference value: 20.37%); format: functional; how it was run: as §1
[7] = Cell cycle arrest in human NTUB1 cells assessed as accumulation at subG1 phase at 50 uM after 24 hrs by propidium iodide staining based flow cytometric analysis (reference value: 6.68%); format: functional; how it was run: as §1
[8] = Induction of apoptosis in human NTUB1 cells assessed as increase in JC-1 probe monomers at 10 uM after 24 hrs by flow cytometric analysis; format: functional; how it was run: as §3
[9] = Cell cycle arrest in human NTUB1 cells assessed as accumulation at G1 phase at 50 uM after 24 hrs by propidium iodide staining based flow cytometric analysis (reference value: 50.64%); format: functional; how it was run: as §1
[10] = Induction of apoptosis in human NTUB1 cells assessed as decrease in JC-1 aggregation at 25 uM after 24 hrs by flow cytometric analysis; format: functional; design: scale not given: the % may be the effect or the level left
How it was run: (§4)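 NTUB1 cells (3×10^5) treated with 10, 25 or 50 µM (10 µM CCCP control), then loaded with 1 µM JC-1 in medium 30 min; washed in PBS, trypsinized, resuspended in PBS/2% BSA; green monomer (R2) and red aggregate (R1) fluorescence by flow cytometry, aggregate/monomer ratio representing membrane potential.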

NTUB1 = assay: Induction of apoptosis in human NTUB1 cells assessed as activation of caspase 3 at 10 to 50 uM by Western blot analysis; format: functional, cell-based
[11] = Cell cycle arrest in human NTUB1 cells assessed as accumulation at subG1 phase after 24 hrs by propidium iodide staining based flow cytometric analysis; format: functional; how it was run: as §1
PC-3 = assay: Cytotoxicity against human PC3 cells after 72 hrs by MTT assay; format: functional, cell-based; how it was run: as §2
[12] = Increase in ROS generation in human NTUB1 cells at 10 uM after 24 hrs by H2DCFDA staining based flow cytometeric analysis relative to control; format: functional
How it was run: (§5)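 NTUB1 cells (3×10^5 per 6 cm dish) treated 24 h (20 µM cisplatin and 1 mM NAC controls; medium-only control); 10 µM H2DCFDA added 30 min before harvest; trypsinized, PBS-washed, DCF green fluorescence (525 nm band pass, region M1) measured immediately by flow cytometry; percent change vs control; mean ± SD, n = 3.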

[13] = Cell cycle arrest in human NTUB1 cells assessed as accumulation at G2/M phase at 75 uM after 24 hrs by propidium iodide staining based flow cytometric analysis (reference value: 20.37%); format: functional; how it was run: as §1
[14] = Induction of apoptosis in human NTUB1 cells assessed as increase in JC-1 probe monomers at 25 uM after 24 hrs by flow cytometric analysis; format: functional; how it was run: as §4
[15] = Cell cycle arrest in human NTUB1 cells assessed as accumulation at G2/M phase at 50 uM after 24 hrs by propidium iodide staining based flow cytometric analysis (reference value: 20.37%); format: functional; how it was run: as §1
[16] = Cell cycle arrest in human NTUB1 cells assessed as accumulation at S phase at 25 uM after 24 hrs by propidium iodide staining based flow cytometric analysis (reference value: 20.37%); format: functional; how it was run: as §1
[17] = Cell cycle arrest in human NTUB1 cells assessed as accumulation at G1 phase at 75 uM after 24 hrs by propidium iodide staining based flow cytometric analysis (reference value: 50.64%); format: functional; how it was run: as §1
[18] = Increase in ROS generation in human NTUB1 cells at 25 uM after 24 hrs by H2DCFDA staining based flow cytometeric analysis relative to control; format: functional; how it was run: as §5
[19] = Cell cycle arrest in human NTUB1 cells assessed as accumulation at subG1 phase at 25 uM after 24 hrs by propidium iodide staining based flow cytometric analysis (reference value: 6.68%); format: functional; how it was run: as §1
[20] = Cell cycle arrest in human NTUB1 cells assessed as accumulation at S phase at 50 uM after 24 hrs by propidium iodide staining based flow cytometric analysis (reference value: 20.37%); format: functional; how it was run: as §1
[21] = Induction of apoptosis in human NTUB1 cells assessed as decrease in JC-1 aggregation at 50 uM after 24 hrs by flow cytometric analysis; format: functional; design: scale not given: the % may be the effect or the level left; how it was run: as §4
[22] = Induction of apoptosis in human NTUB1 cells assessed as increase in JC-1 probe monomers at 50 uM after 24 hrs by flow cytometric analysis; format: functional; how it was run: as §4
[23] = Cell cycle arrest in human NTUB1 cells assessed as accumulation at G1 phase at 25 uM after 24 hrs by propidium iodide staining based flow cytometric analysis (reference value: 50.64%); format: functional; how it was run: as §1
[24] = Cytotoxicity against immortalized human SV-HUC1 cells after 72 hrs by MTT assay; format: cell-based; settings: sv-huc1, 72 h; how it was run: as §2

Activity [3]: Dose-dependent effect
Structure (SMILES): C=C(C)[C@@H]1CC[C@]2(C)[C@H](C(=O)C=C3[C@@H]4C[C@@](C)(C(=O)NC(C)C)CC[C@]4(C)CC[C@]32C)[C@@]1(C)CCC(=O)NC(C)C
Activity [1]: 78.4% | IC50 [2]: 4.76 µM | Activity [4]: 2.79% | Activity [5]: 5.45% | Activity [6]: 12.7% | Activity [7]: 55.7% | Activity [8]: 94.14% | Activity [9]: 35.7% | Activity [10]: 12.65% | Activity (NTUB1): inactive | Activity [11]: Dose-dependent effect | Activity (PC-3): Active | Activity [12]: 66.1% | Activity [13]: 4% | Activity [14]: 87.17% | Activity [15]: 5.22% | Activity [16]: 12.7% | Activity [17]: 14.7% | Activity [18]: 85.6% | Activity [19]: 20.4% | Activity [20]: 3.15% | Activity [21]: 44.07% | Activity [22]: 55.65% | Activity [23]: 49.5% | Activity [24]: Non-toxic
